Measurements taken from ChEMBL document CHEMBL3351678, “Benzoquinones as inhibitors of botulinum neurotoxin serotype A” (Bioorg Med Chem, 2014).
Active and inactive are the calls of the source. The calls are words filed in the database; no cut-off is given here.

Columns and labels:
[1] = Glutathione reactivity at 1 mM in presence of 1 mM glutathione containing PBS and 1 mM EDTA buffer at pH 7.4 assessed as remaining GSH level after 10 seconds by spectrophotometry by Ellman's method
Summary of the method: (§1)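 Compound (1 mM) incubated with glutathione (1 mM) in PBS + 1 mM EDTA, pH 7.4. At each time point, an aliquot was diluted 1:10 into 4 mg/mL DTNB and absorbance read at 412 nm. Compound blanks included. Free GSH quantified against a 0–1.25 mM GSH standard curve and expressed as % remaining.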

[2] = molecular target: Botulinum neurotoxin type A (Clostridium botulinum) (UniProt P0DPI0); experiment: Inhibition of recombinant Clostridium botulinum neurotoxin serotype A light chain assessed as Kinact to KI ratio at 50 uM after 1.5 hrs by SNAPtide FRET based assay
[3] = Glutathione reactivity at 1 mM in presence of 1 mM glutathione containing PBS and 1 mM EDTA buffer at pH 7.4 assessed as remaining GSH level after 30 mins by spectrophotometry by Ellman's method; summary of the method: as §1
[4] = Glutathione reactivity at 1 mM in presence of 1 mM glutathione containing PBS and 1 mM EDTA buffer at pH 7.4 assessed as second order rate constant by spectrophotometry by Ellman's method
Summary of the method: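 Compound and glutathione (1 mM each) in PBS + 1 mM EDTA, pH 7.4. Free thiol followed over time by 1:10 dilution into 4 mg/mL DTNB, A412, with compound blanks and a GSH standard curve. Second-order kGSH of Michael adduct formation derived from 1/[GSH] − 1 = 2kGSH·t.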

[5] = Glutathione reactivity at 1 mM in presence of 1 mM glutathione containing PBS and 1 mM EDTA buffer at pH 7.4 assessed as remaining GSH level after 1 hr by spectrophotometry by Ellman's method; summary of the method: as §1
[6] = molecular target: T1, Botulinum neurotoxin type A (Clostridium botulinum, UniProt P0DPI0); experiment: Competitive inhibition of recombinant Clostridium botulinum neurotoxin serotype A light chain assessed as [13C]-labeled 9-mer cleavage product formation using 66-mer substrate after 25 mins by LC-MS method
Summary of the method: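 66-mer SNAP-25 substrate (5 µM) cleaved by recombinant BoNT/A LC (0.8 nM) in 40 mM HEPES pH 7.4 for 25 min. Quenched with 20% TFA. 13C-labelled 9-mer internal standard added, and cleavage product quantified by LCMS relative to it. IC50 derived from initial velocities using the rearranged IC50 equation.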

[7] = molecular target: T1, Botulinum neurotoxin type A; experiment: Competitive inhibition of recombinant Clostridium botulinum neurotoxin serotype A light chain assessed as reduction in initial rates of BoNT/A LC activity by SNAPtide FRET based assay
Summary of the method: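 Recombinant 425-aa BoNT/A LC (18.5 nM) and SNAPtide (5 µM) in 40 mM HEPES + 0.1% Triton X-100, pH 7.4. Cleavage read by fluorescence. Velocities fitted to V = Vcontrol/(1 + [I]/IC50) to give IC50.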

[8] = molecular target: T1, Botulinum neurotoxin type A; experiment: Competitive inhibition of recombinant Clostridium botulinum neurotoxin serotype A light chain assessed as reduction in benzoquinone-mediated BoNT/A inactivation by SNAPtide FRET based assay
[9] = molecular target: Botulinum neurotoxin type A (Clostridium botulinum) (UniProt P0DPI0); experiment: Irreversible inhibition of recombinant Clostridium botulinum neurotoxin serotype A light chain assessed as Kinact to KI ratio after 1.5 hrs by SNAPtide FRET based assay
[10] = molecular target: Botulinum neurotoxin type A (Clostridium botulinum) (UniProt P0DPI0); experiment: Time dependent inhibition of recombinant Clostridium botulinum neurotoxin serotype A light chain assessed as Kinact to KI ratio at 200 uM by SNAPtide FRET based assay
Summary of the method: (§2)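 Recombinant 425-residue BoNT/A light chain (18.5 nM) with 5 µM SNAPtide FRET substrate in 40 mM HEPES, 0.1% Triton X-100, pH 7.4. Inhibitor is present with enzyme and substrate, without preincubation, across a range of concentrations.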

[11] = molecular target: T1, Botulinum neurotoxin type A; experiment: Competitive inhibition of Clostridium botulinum neurotoxin serotype A light chain
[12] = molecular target: Botulinum neurotoxin type A (Clostridium botulinum) (UniProt P0DPI0); experiment: Time dependent inhibition of recombinant Clostridium botulinum neurotoxin serotype A light chain assessed as Kinact to KI ratio after 1.5 hrs by SNAPtide FRET based assay; summary of the method: as §2
[13] = molecular target: Botulinum neurotoxin type A (Clostridium botulinum) (UniProt P0DPI0); experiment: Inhibition of recombinant Clostridium botulinum neurotoxin serotype A light chain assessed as [13C]-labeled 9-mer cleavage product formation at 50 uM using 66-mer substrate after 25 mins by LC-MS method
Summary of the method: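 Inhibitors at 50 µM with recombinant BoNT/A LC (0.8 nM) and 66-mer substrate (5 µM) in 40 mM HEPES pH 7.4. Cleavage ran 25 min, then quenched with 20% TFA. 9-mer product quantified by LCMS against a 13C-labelled 9-mer internal standard.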

Botulinum neurotoxin type A (Clostridium botulinum), sequence (P0DPI0 2-448 limits assumed): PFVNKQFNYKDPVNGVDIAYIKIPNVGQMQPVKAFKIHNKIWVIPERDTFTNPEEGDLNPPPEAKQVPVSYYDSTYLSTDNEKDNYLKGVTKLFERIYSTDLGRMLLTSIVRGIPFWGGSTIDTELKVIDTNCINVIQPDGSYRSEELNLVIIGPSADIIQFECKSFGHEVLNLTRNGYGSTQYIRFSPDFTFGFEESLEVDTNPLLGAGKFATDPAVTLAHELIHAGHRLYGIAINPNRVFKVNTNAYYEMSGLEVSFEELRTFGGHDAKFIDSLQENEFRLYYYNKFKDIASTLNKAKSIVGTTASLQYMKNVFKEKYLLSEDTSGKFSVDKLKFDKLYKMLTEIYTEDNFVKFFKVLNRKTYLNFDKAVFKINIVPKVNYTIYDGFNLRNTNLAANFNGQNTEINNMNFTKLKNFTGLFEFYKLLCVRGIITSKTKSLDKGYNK
T1 sequence (P0DPI0 2-448 limits assumed): as above

| SMILES | Activity [1] [%] | Ratio [2] [M⁻¹ s⁻¹] | Activity [3] [%] | IC50 ([6]; read-out: IC50) [µM] | other results |
| --- | --- | --- | --- | --- | --- |
| COc1cccc2c1C(=O)C=CC2=O | 80 | 0.99 | 27 | – | K [4]: 0.053 min⁻¹; Activity [5]: 14% |
| COC1=CC(=O)C=C(OC)C1=O | 45 | – | 0 | – | inhibition [2]: inactive |
| CC1=CC(=O)C=CC1=O | 35 | 2.5 | 5 | – | – |
| NCC(=O)Nc1ccc(Oc2ccccc2)cc1 | – | – | – | 120 | IC50 [7]: 163 µM; IC50 [8]: 258 µM |
| COC1=CC(=O)C=CC1=O | – | 4.1 | – | – | – |
| O=C1C=CC(=O)C(Nc2cccc(C(=O)NCc3ccc(Oc4ccccc4)cc3)n2)=C1 | – | 1.7 | – | 2.3 | – |
| O=C1C=CC(=O)c2c(OCc3ccccc3)cccc21 | 57 | 2 | 39 | – | – |
| Cc1ccc(C2=CC(=O)c3ccccc3C2=O)cc1 | – | 0.91 | – | – | – |
| O=C1C=CC(=O)C(CCC(=O)O)=C1 | – | 1.2 | – | – | IC50 [6]: Not Active |
| O=C(NCc1ccc(-c2ccccc2)cc1)c1nc[nH]n1 | – | – | – | 210 | – |
| O=C1C=CC(=O)C(c2ccc(I)cc2)=C1 | – | 10 | – | – | – |
| COC1=C(c2ccc(C)cc2)C(=O)C=CC1=O | 25 | 9.5 | 19 | – | – |
| O=C1C=CC(=O)c2c(O)cccc21 | 44 | 5.3 | 32 | – | Ratio [9]: 3.71 M⁻¹ s⁻¹; Ratio [10]: 3.35 M⁻¹ s⁻¹ |
| O=C1C=CC(=O)C(c2ccccc2)=C1 | 21 | 9.7 | 8 | – | – |
| C[C@]12CC[C@@H]3c4ccc(C5=CC(=O)C=CC5=O)cc4CC[C@H]3[C@@H]1CCC2=O | – | 3.9 | – | – | – |
| COc1ccc(OC)c(Nc2cccc(C(=O)NCc3ccc(Oc4ccccc4)cc3)n2)c1 | – | – | – | 200 | – |
| O=C1C=CC(=O)C(Nc2ccccn2)=C1 | – | – | – | 97 | – |
| COC1=CC(=O)C(c2ccc(C)cc2)=CC1=O | – | – | – | – | inhibition [2]: inactive |
| CC(=O)Oc1cccc2c1C(=O)C=CC2=O | 51 | 4 | 26 | – | – |
| NCC(=O)Nc1cccc(OCc2ccccc2)c1 | – | – | – | 417 | – |

| SMILES | Activity [1] [%] | Ratio [2] [M⁻¹ s⁻¹] | Activity [3] [%] | IC50 ([6]; read-out: IC50) [µM] | other results |
| --- | --- | --- | --- | --- | --- |
| O=C1C=CC(=O)C(Cn2cnc(C(=O)NCc3ccc(-c4ccccc4)cc3)n2)=C1 | – | – | – | 2.5 | – |
| O=C1C=CC(=O)C(CNCC(=O)Nc2cccc(OCc3ccccc3)c2)=C1 | – | – | – | 18 | – |
| COc1ccc(OC)c(CNCC(=O)Nc2cccc(OCc3ccccc3)c2)c1 | – | – | – | 25 | – |
| CC1=CC(=O)C(C(C)C)=CC1=O | – | 0.38 | – | – | – |
| O=C1C=CC(=O)c2cc(O)ccc21 | 71 | 0.94 | 32 | – | K [4]: 0.036 min⁻¹; Ratio [9]: 1.17 M⁻¹ s⁻¹; Activity [5]: 22% |
| CC1=CC(=O)c2ccccc2C1=O | – | 1.1 | – | – | – |
| NCC(=O)NCc1ccc(-c2ccccc2)cc1 | – | – | – | 160 | – |
| COc1ccc(OC)c(Cn2cnc(C(=O)NCc3ccc(-c4ccccc4)cc3)n2)c1 | – | – | – | 40 | – |
| ONCC12CC3CC(CC(C3)C1)C2 | – | – | – | – | IC50 [7]: 1.6 µM; IC50 [8]: 1.5 µM; Ki [11]: 0.46 µM |
| O=C1C=CC(=O)c2ccccc21 | 47 | 2 | 20 | – | – |
| O=C1C=CC(=O)C(CC(=O)O)=C1 | – | 0.56 | – | 9.3 | – |
| O=C1C=C(Cl)C(=O)C=C1Cl | 0 | 84 | 0 | – | – |
| O=C1C=CC(=O)c2c(O)ccc(O)c21 | 85 | 2.2 | 39 | – | K [4]: 0.025 min⁻¹; Activity [5]: 26% |
| CC1=CC(=O)C=C(C)C1=O | 22 | – | 0 | – | inhibition [2]: inactive |
| COC1=CC(=O)C(OC)=C(c2ccc(C)cc2)C1=O | 89 | 0.82 | 49 | – | K [4]: 0.032 min⁻¹; Activity [5]: 35% |
| O=C1C=CC(=O)C(Cl)=C1 | – | 51 | – | – | – |
| O=C(NCc1ccc(Oc2ccccc2)cc1)c1ccccn1 | – | – | – | 570 | – |
| COC(=O)c1cccc(NC2=CC(=O)C=CC2=O)n1 | – | – | – | 14 | – |
| O=C1C=CC(=O)C=C1 | 24 | 17 | 6 | – | Ratio [12]: 11.8 M⁻¹ s⁻¹; Ratio [9]: 12.4 M⁻¹ s⁻¹; inhibition [13]: Active |
